Measurements collected from several papers.
Protocols differ between the studies behind these lines.
Target: Phosphatidylinositol 4-phosphate 3-kinase C2 domain-containing subunit beta (PIK3C2B, Homo sapiens, UniProt O00750)

The remaining binding of `C[C@H](c1ccnc(Nc2nc3ccc(-c4cc(N(C)C)ncn4)cc3[nH]2)c1)N1CCN(C(=O)CC(F)(F)F)CC1` is reported as 97% (cell-free assay; competition with immobilised ligand; 0.1 µM).
The remaining binding of `COc1ncc2cc3ccccc3nc2c1C#N` is reported as 100% (cell-free assay; competition with immobilised ligand; 5 µM).
With `COc1cnc(Nc2cccc(S(N)(=O)=O)c2)nc1N1CCN(c2ccccc2)C(=O)C1` the remaining binding was 97% (binding; competition with immobilised ligand; 1 µM).
`C=CC(=O)N1CCC(C(=O)NCC(=O)N2CCN(c3nc(-c4cnc(N)nc4C(F)F)nc(N4CCOCC4)n3)CC2)CC1` has a remaining binding of 21% (binding; competition with immobilised ligand; 1 µM).
`CN(C)c1ncc(F)c(-c2cnn3ncccc23)n1` has a remaining binding of 76% (binding; 1 µM).
`Cc1nccc(COC(=O)N2C[C@@H]3[C@@H](CNC(=O)c4ccc5[nH]nnc5c4)[C@@H]3C2)n1` gave a remaining binding of 97% (cell-free assay; competition with immobilised ligand; 1 µM).
`CNC(=O)[C@@H]1CC[C@@H](n2c(-c3ccc4cnccc4c3)nc3ccc(C(=O)NCc4cccc(C(N)=O)c4)cc32)C1` has a remaining binding of 100% (binding; competition with immobilised ligand; 1 µM).
With `O=C(c1ccc(Nc2ncc(Cl)c(-c3cc4ccccc4s3)n2)cc1)N1CCC(N2CCCC2)CC1` the remaining binding was 100% (binding; competition with immobilised ligand; 1 µM).
The remaining binding of `C[C@@H]1CN(c2cc(-c3nn(C)c4ccc(OC5(C)CC5)cc34)ncn2)C[C@H](C)O1` is reported as 70% (cell-free assay; competition with immobilised ligand; 1 µM).
The remaining binding of `CN(C)c1nccc(-c2cnn3ncccc23)n1` is reported as 100% (binding; 1 µM).
For `O=S(=O)(NC1CCC(c2cc(F)ccc2F)(S(=O)(=O)c2ccc(Cl)cc2)CC1)C(F)(F)F` (stereo not drawn), the remaining binding was 100% (cell-free assay; competition with immobilised ligand; 1 µM).
The remaining binding of `CCN1CCN(Cc2ccc(C(=O)Nc3ccc(C)c(Oc4ccc5c(c4)CC(=O)N5)c3)cc2C(F)(F)F)CC1` is reported as 66% (binding; competition with immobilised ligand; 1 µM).
For `CN(C)c1nccc(-c2cnc3ncccn23)n1`, the remaining binding was 57% (binding; 1 µM).
With `O=C(NCC1CCOCC1)c1n[nH]cc1NC(=O)c1c(F)cccc1F` the remaining binding was 100% (binding; competition with immobilised ligand; 1 µM).
`O=C(NCCCN1CCOCC1)c1ccc(Nc2ncc(Cl)c(-c3ccc(Cl)s3)n2)cc1` gave a remaining binding of 100% (binding; competition with immobilised ligand; 1 µM).
`O=C(Nc1cccnn1)N1CCC(=Cc2cccc(Oc3ccc(C(F)(F)F)cn3)c2)CC1` gave a remaining binding of 91% (cell-free assay; competition with immobilised ligand; 1 µM).
For `F[C@@H]1CCN(c2nccc(-c3cnn4ncccc34)n2)C1`, the remaining binding was 85% (binding; 1 µM).
`CC1=C(C#N)C(c2ccc3c(c2)c(NC(=O)c2ccccc2C)nn3C)C(C#N)=C(C)N1` has a remaining binding of 76% (cell-free assay; competition with immobilised ligand; 1 µM).
`N[C@H]1CCN(c2nccc(-c3cnn4ncccc34)n2)C1` gave a remaining binding of 100% (binding; 1 µM).
`COc1ccc2c(O[C@@H]3C[C@H]4C(=O)N[C@]5(C(=O)O)CC5/C=C\CCCCC[C@H](NC(=O)OC5CCCC5)C(=O)N4C3)cc(-c3csc(NC(=O)C(C)C)n3)nc2c1C` (stereo partly drawn) has a remaining binding of 82% (cell-free assay; competition with immobilised ligand; 1 µM).
With `CN(c1nccc(-c2cnn3ncccc23)n1)C1CC1` the remaining binding was 100% (binding; 1 µM).
With `Cc1cnc(Nc2ccc(C(=O)N3CCC(N4CCCC4)CC3)cc2)nc1-c1cc2ccccc2s1` the remaining binding was 99% (binding; competition with immobilised ligand; 1 µM).
With `N#Cc1ccccc1CSc1nnc2c(n1)[nH]c1ccccc12` the remaining binding was 95% (binding; competition with immobilised ligand; 10 µM).
`Cc1cnn2ncc(-c3ccnc(N(C)C)n3)c2c1` has a remaining binding of 100% (binding; 1 µM).
